From ChEMBL document CHEMBL4396890, “Synthesis, Biological Evaluation, Structure-Activity Relationship, and Mechanism of Action Studies of Quinoline-Metronidazole Derivatives Against Experimental Visceral Leishmaniasis” (J Med Chem, 2019)
Activity calls are given as the source filed them. The calls are words filed in the database; no cut-off is given here.

What was measured:
[1] = test system: Leishmania donovani; experiment: Antileishmanial activity against Leishmania donovani MHOM/IN/80/Dd8 promastigotes infected in BALB/c mouse assessed as reduction in parasite load in spleen at 25 mg/kg, ip administered once daily for 5 days measured 7 days post dose by giemsa staining-based assay relative to control; assay type: functional; set-up: scale not given: the % may be the effect or the level left
In short: (§1)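 Hamster-passaged strain was transformed to promastigotes. Stationary-phase cells (2 × 10^7 in 0.2 mL PBS) were injected into the tail vein of BALB/c mice. From day 15 post-infection, mice received compound ip in 8% DMSO in PBS for 5 consecutive days, 5 mice per group. Mice were killed day 7 post-treatment. Liver and spleen burden was read from Giemsa-stained stamp smears as LDU.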

[2] = test system: Leishmania donovani; experiment: Antileishmanial activity against Leishmania donovani MHOM/IN/80/Dd8 promastigotes infected in BALB/c mouse assessed as reduction in parasite load in liver at 25 mg/kg, ip administered once daily for 5 days measured 7 days post dose by giemsa staining-based assay relative to control; assay type: functional; set-up: scale not given: the % may be the effect or the level left; in short: as §1
[3] = test system: Leishmania donovani; experiment: Antileishmanial activity against Leishmania donovani MHOM/IN/80/Dd8 promastigotes infected in BALB/c mouse assessed as reduction in parasite load in liver at 100 mg/kg, ip administered once daily for 5 days measured 7 days post dose by giemsa staining-based assay relative to control; assay type: functional; set-up: scale not given: the % may be the effect or the level left; in short: as §1
[4] = test system: Leishmania donovani; experiment: Induction of plasma membrane permeabilization in Leishmania donovani MHOM/IN/80/Dd8 promastigotes assessed as increase in fluorescence at MIC measured after 4 hrs by sytox green dye based flow cytometry relative to 0.1 % triton-X 100; assay type: functional
[5] = test system: Leishmania donovani; experiment: Induction of apoptosis in Leishmania donovani MHOM/IN/80/Dd8 promastigotes assessed as late apoptotic cells at 50 uM measured after 24 hrs by Annexin V-FITC/propidium iodide staining based assay (reference value: 0.46%); assay type: functional
[6] = test system: Leishmania donovani; experiment: Induction of apoptosis in Leishmania donovani MHOM/IN/80/Dd8 promastigotes assessed as late apoptotic cells at 50 uM measured after 24 hrs by Annexin V-FITC/propidium iodide staining based assay (reference value: 0.02%); assay type: functional
[7] = test system: Leishmania donovani; experiment: Induction of apoptosis in Leishmania donovani MHOM/IN/80/Dd8 promastigotes assessed as DNA fragmentation at 50 uM after 48 hrs by TUNEL staining-based fluorescence assay; assay type: functional, organism-based
In short: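 Log-phase promastigotes (1 × 10^5) were treated with 50 μM compound or 0.1% DMSO vehicle for 48 h. DNA fragmentation was labelled with an APO-BrdU TUNEL kit with PI counterstain. Cells were imaged by phase-contrast and fluorescence microscopy.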

[8] = test system: Leishmania donovani; experiment: Induction of mitochondrial potential loss in Leishmania donovani MHOM/IN/80/Dd8 promastigotes assessed as shift in red to green fluorescence at 50 uM after 24 hrs by JC1 dye-based flow cytometry (reference value: 7.37%); assay type: functional
In short: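 Exponential-phase promastigotes were incubated with 50 μM compound for 6−48 h, or 0.1% DMSO vehicle. CCCP (50 μM) served as positive control. After JC-1 staining, the red-to-green fluorescence shift was measured by flow cytometry.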

Cc1cc(-c2ccc(OCCn3c([N+](=O)[O-])cnc3C)cc2)nc2ccccc12
Activity [1]: >62%
Activity [2]: >62%
Activity [3]: 82.5%
Activity [4]: 3.63%
Activity [5]: 48.14%
Activity [6]: 10.04%
Activity [7]: Active
Activity [8]: 54.18%
